This note sets out measurements from ChEMBL document CHEMBL1158990, “New cytotoxic lupane lactones from Kokoona ochracea” (1991).

Values after ≈ are worked out from the molar mass of the structure shown. Some results are limits rather than exact numbers.

Format in all cases: functional
One assay relates to HT-1080. The assay is described as follows: Cytotoxicity against human HT1080 cells after 72 hrs. Conditions: HT-1080, 72 h, read-out: ED50 (the source's name). A digest of the protocol: (§1)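 In vitro growth-inhibition assay with a 72 h compound exposure. ED50 in µg/ml is the concentration that inhibits cell growth by 50%.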
Assay [1] is described as follows: Cytotoxicity against human KBV1 cells after 72 hrs. Conditions: KB-V1, 72 h, read-out: ED50 (the source's name).
Assay [2] is described as follows: Cytotoxicity against human UISO-LUC1 cells after 72 hrs. Conditions: UISO-LUC1, 72 h, read-out: ED50 (the source's name). A digest of the protocol:
as §1

Assay [3] can be described thus: Cytotoxicity against human KB3 cells after 72 hrs. Conditions: KB3, 72 h, read-out: ED50 (the source's name). Put shortly: as §1
A short description of assay [4]: Cytotoxicity against human UISO-BCA1 cells after 72 hrs. Conditions: UISO-BCA1, 72 h, read-out: ED50 (the source's name). Put shortly: as §1
Assay [5] in a line: Cytotoxicity against human UISO-COL2 cells after 72 hrs. Conditions: UISO-COL2, 72 h, read-out: ED50 (the source's name). Put shortly:
as §1

Another assay relates to P388. The assay is described as follows: Cytotoxicity against mouse P388 cells after 48 hrs. Conditions: P388, 48 h, read-out: ED50 (the source's name). A digest of the protocol: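 Cultured murine P-388 leukemia cells were treated with compound for 48 h. The read-out is cell growth inhibition, and ED50 in µg/ml is the concentration producing 50% inhibition.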
A short description of assay [6]: Cytotoxicity against human UISO-MEL2 cells after 72 hrs. Conditions: UISO-MEL2, 72 h, read-out: ED50 (the source's name). Put shortly:
as §1

As to `CC1(C)C(=O)CC[C@]2(C)[C@H]3CC[C@H]4[C@@H]5[C@H]6[C@@H](C[C@]5(C)CC[C@@]4(C)[C@]3(C)CC[C@@H]12)OC(=O)[C@@]61CO1`, the EC50 in the assay with HT-1080 was over 20 µg/mL; in assay [1], over 20 µg/mL; in assay [2], over 20 µg/mL; in assay [3], 5.2 µg/mL (≈ 11.1 µM); in assay [4], over 20 µg/mL; in assay [5], over 20 µg/mL. For the same compound, the values for the EC50 (with P388; in assay [6]) were 7.8 µg/mL (≈ 16.6 µM) and over 20 µg/mL, respectively.
With `C=C1C(=O)O[C@@H]2C[C@]3(C)CC[C@]4(C)[C@@H](CC[C@@H]5[C@@]6(C)CCC(=O)C(C)(C)[C@@H]6C(=O)C[C@]54C)[C@@H]3[C@H]12` [OCHRACEOLIDE C], the EC50 in the assay on HT-1080 is 8.6 µg/mL (≈ 18.4 µM); in assay [1], over 20 µg/mL; in assay [2], 12 µg/mL (≈ 25.7 µM); in assay [3], 5.5 µg/mL (≈ 11.8 µM); in assay [4], 4.5 µg/mL (≈ 9.64 µM); in assay [5], 9.2 µg/mL (≈ 19.7 µM). Also, the EC50 in the assay with P388 is 0.53 µg/mL (≈ 1.14 µM); in assay [6], 8.3 µg/mL (≈ 17.8 µM).
With `C=C1C(=O)O[C@@H]2C[C@]3(C)CC[C@]4(C)[C@H](CC[C@@H]5[C@@]6(C)CCC(=O)C(C)(C)[C@@H]6CC[C@]54C)[C@H]3[C@H]12` [OCHRACEOLIDE A], the EC50 in the assay on HT-1080 is 9.6 µg/mL (≈ 21.2 µM); in assay [1] it was over 20 µg/mL; in assay [2] it was 12 µg/mL (≈ 26.5 µM); in assay [3], 2.7 µg/mL (≈ 5.96 µM); in assay [4] it was 10 µg/mL (≈ 22.1 µM); in assay [5], 6.8 µg/mL (≈ 15 µM). Moreover, the EC50 with P388 turned out to be 0.26 µg/mL (≈ 0.574 µM); in assay [6], 8.3 µg/mL (≈ 18.3 µM).
